Here are results for one compound from ChEMBL document CHEMBL1151472, “In vitro interactions between tacrolimus and azoles against Candida albicans determined by different methods” (2008).

This experiment concerns Candida albicans. Nature of the experiment: Antimicrobial activity against azole-resistant Candida albicans isolate CA10 assessed as growth at 4 ug/ml cotreated with 0.125 ug/ml calcineurin signaling inhibitor Tacrolimus after 48 hrs by microdilution checkboard technique relative to control. It is filed as functional. The arrangement: scale not given: the % may be the effect or the level left. The essentials:
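CA10 in RPMI 1640 with 2% dextrose and 0.165 M MOPS, pH 7.0. Checkerboard used twofold dilutions, with azole alone in row H and the drug-free growth control in well H1. Final inoculum was 2.5 × 10^3 CFU/ml, incubated 35°C for 48 h, with OD read at 492 nm. Growth % = background-subtracted well OD / drug-free well OD. Run in triplicate on different days.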

On to `OC(Cn1cncn1)(Cn1cncn1)c1ccc(F)cc1F` [FLUCONAZOLE], for which the Activity amounted to 5%.
